Test results reported in ChEMBL document CHEMBL1926597, “Isoflavonoids and coumarins from Glycyrrhiza uralensis: antibacterial activity against oral pathogens and conversion of isoflavans into isoflavan-quinones during purification” (J Nat Prod, 2011).
The source made the active and inactive calls. The calls are words filed in the database; no cut-off is given here.

What was measured:
Streptococcus mutans [1] = assay: Antibacterial activity against Streptococcus mutans ATCC 25175 assessed as growth inhibition at 1.25 to 10 ug/ml after 24 hrs by microplate dilution assay; assay type: functional, organism-based
Prevotella intermedia [2] = assay: Antibacterial activity against Prevotella intermedia ATCC 25611 assessed as growth inhibition at 1.25 to 10 ug/ml after 24 hrs by microplate dilution assay; assay type: functional, organism-based
Summary of the method: (§1)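 Todd Hewitt broth with hemin (10 μg/mL) and vitamin K (1 μg/mL). 24-h cultures were diluted to OD660 0.2 and mixed 1:1 with serial dilutions in broth (compounds 10 to 1.25 μg/mL; penicillin G 2.5 to 0.00625 μg/mL). Plates were incubated 24 h at 37 °C anaerobically (N2–H2–CO2 75:10:15), then OD660 was read against no-compound control wells. Triplicates were given as mean ± SD; Student's t test was applied when inhibition was ≥20%.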

Streptococcus sobrinus [3] = assay: Antibacterial activity against Streptococcus sobrinus ATCC 33478 assessed as growth inhibition at 1.25 to 10 ug/ml after 24 hrs by microplate dilution assay; assay type: functional, organism-based
Streptococcus sobrinus [4] = assay: Antibacterial activity against Streptococcus sobrinus ATCC 33478 assessed as growth inhibition at 0.00625 to 2.5 ug/ml after 24 hrs by microplate dilution assay; assay type: functional, organism-based
Prevotella intermedia [5] = assay: Antibacterial activity against Prevotella intermedia ATCC 25611 assessed as growth inhibition at 0.00625 to 2.5 ug/ml ug/ml after 24 hrs by microplate dilution assay; assay type: functional, organism-based; summary of the method: as §1
Porphyromonas gingivalis [6] = assay: Antibacterial activity against Porphyromonas gingivalis ATCC 33277 assessed as growth inhibition at 0.00625 to 2.5 ug/ml ug/ml after 24 hrs by microplate dilution assay; assay type: functional; summary of the method: as §1
Fusobacterium nucleatum [7] = assay: Antibacterial activity against Fusobacterium nucleatum ATCC 25586 assessed as growth inhibition at 0.00625 to 2.5 ug/ml ug/ml after 24 hrs by microplate dilution assay; assay type: functional, organism-based; summary of the method: as §1
Streptococcus mutans [8] = assay: Antibacterial activity against Streptococcus mutans ATCC 25175 assessed as growth inhibition at 0.00625 to 2.5 ug/ml after 24 hrs by microplate dilution assay; assay type: functional, organism-based
Porphyromonas gingivalis [9] = assay: Antibacterial activity against Porphyromonas gingivalis ATCC 33277 assessed as growth inhibition at 1.25 to 10 ug/ml after 24 hrs by microplate dilution assay; assay type: functional; summary of the method: as §1
Fusobacterium nucleatum [10] = assay: Antibacterial activity against Fusobacterium nucleatum ATCC 25586 assessed as growth inhibition at 1.25 to 10 ug/ml after 24 hrs by microplate dilution assay; assay type: functional, organism-based; summary of the method: as §1
Streptococcus mutans [11] = assay: Antibacterial activity against Streptococcus mutans ATCC 25175 assessed as growth inhibition at 10 ug/ml after 24 hrs by microplate dilution assay; assay type: functional, organism-based
Streptococcus sobrinus [12] = assay: Antibacterial activity against Streptococcus sobrinus ATCC 33478 assessed as growth inhibition at 10 ug/ml after 24 hrs by microplate dilution assay; assay type: functional, organism-based

Structure (SMILES)	growth inhibition (GI) (Streptococcus mutans [1])	growth inhibition (GI) (Prevotella intermedia [2])	growth inhibition (GI) (Streptococcus sobrinus [3])	other results
COc1cc2c(c(OC)c1CC=C(C)C)C[C@H](c1ccc(O)cc1O)CO2	inactive	Active	inactive	
CC1(C)S[C@@H]2[C@H](NC(=O)Cc3ccccc3)C(=O)N2[C@H]1C(=O)O				growth inhibition (GI) (Streptococcus sobrinus [4]): Active; growth inhibition (GI) (Prevotella intermedia [5]): Active; growth inhibition (GI) (Porphyromonas gingivalis [6]): Active; growth inhibition (GI) (Fusobacterium nucleatum [7]): Active; growth inhibition (GI) (Streptococcus mutans [8]): Active
CC(C)=CCc1cc(-c2coc3cc(O)cc(O)c3c2=O)c(O)cc1O	inactive	Active	inactive	
COc1c(CC=C(C)C)c(O)cc2oc(=O)c(-c3ccc(O)cc3O)cc12	inactive	Active	inactive	
COc1c(CC=C(C)C)c(O)cc2c1C[C@H](c1ccc(O)c(CC=C(C)C)c1O)CO2		Active		growth inhibition (GI) (Porphyromonas gingivalis [9]): Active; growth inhibition (GI) (Fusobacterium nucleatum [10]): Active; growth inhibition (GI) (Streptococcus mutans [11]): Active; growth inhibition (GI) (Streptococcus sobrinus [12]): Active
COc1cc2oc(=O)c(-c3ccc(O)cc3O)cc2c(OC)c1CC=C(C)C	inactive	Active	inactive	
COc1cc2c(c(OC)c1CC=C(C)C)C[C@H](C1=CC(=O)C(O)=C(CC=C(C)C)C1=O)CO2	inactive	Active	inactive	
